According to ChEMBL document CHEMBL1136047, “Discovery of N-[2-[2-[[3-methoxy-4-(5-oxazolyl)phenyl]amino]-5-oxazolyl]phenyl]-N-methyl-4- morpholineacetamide as a novel and potent inhibitor of inosine monophosphate dehydrogenase with excellent in vivo activity” (J Med Chem, 2002):

Experiments:
[1] = biological target: T1, Inosine-5'-monophosphate dehydrogenase 2 (Homo sapiens, UniProt P12268); experiment: Inhibition of human inosine-5'-monophosphate dehydrogenase 2
[2] = system: CCRF-CEM; experiment: In vitro secondary T-cell (CEM) proliferation assay; format: functional, cell-based; conditions: Homo sapiens
Outline: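 Inhibition of CEM T-cell line proliferation. IC50 in μM, reported as the mean of n = 3 determinations.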

[3] = Cmax was evaluated after 20 umol/kg of peroral administration; format: ADME, organism-based; parameters: dose 20 umol/kg, route oral; conditions: rat, in vivo, po
Outline: (§1)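 Pharmacokinetics measured in rats.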

[4] = Half-life was evaluated after 20 uM/kg of peroral administration; format: ADME, organism-based; conditions: rat, in vivo, po; outline: as §1
[5] = Bioavailability was evaluated after 20 uM/kg of peroral administration; format: ADME, organism-based; conditions: rat, in vivo, po, read-out: Bioavailabiility; outline: as §1
[6] = system: Rattus norvegicus; experiment: Area under the curve was evaluated after 10 uM/kg of intra arterial administration; format: ADME, organism-based; conditions: in vivo, other; outline: as §1
[7] = Half-life was evaluated after 10 uM/kg of intra arterial administration; format: ADME, organism-based; conditions: rat, in vivo; outline: as §1
[8] = Vss was evaluated after 10 uM/kg of intra arterial administration; format: ADME, organism-based; conditions: rat, in vivo, read-out: Vss; outline: as §1
[9] = Plasma clearance was evaluated after 10 uM/kg of intra arterial administration; format: ADME, organism-based; conditions: rat; outline: as §1
[10] = system: Rattus norvegicus; experiment: Area under the curve was evaluated after 20 uM/kg of peroral administration; format: ADME, organism-based; conditions: in vivo, po; outline: as §1
[11] = biological target: T1, Inosine-5'-monophosphate dehydrogenase 2; experiment: In vitro concentration that causes 50% inhibition of Inosine-5'-monophosphate dehydrogenase 2
Outline: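 Inhibition of IMPDH type II catalytic activity. IC50 reported as the mean of n = 3 determinations.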

CNCC(=O)N(C)c1ccccc1-c1cnc(Nc2ccc(-c3cnco3)c(OC)c2)o1
IC50 [1]: 22 nM | IC50 [2]: 960 nM

COc1cc(Nc2ncc(-c3ccccc3N(C)C(=O)CN3CCOCC3)o2)ccc1-c1cnco1
Cmax [3]: 1500 nM | half-life [4]: 2.5 h | bioavailability [5]: 25% | AUC [6]: 2.37 µM·h | half-life [7]: 5.9 h | Vd [8]: 2.1 L/kg | IC50 [1]: 12 nM | clearance [9]: 71 mL/min/kg | AUC [10]: 1.2 µM·h

COc1cc(Nc2ncc(-c3ccccc3)o2)ccc1-c1cnco1
IC50 [1]: 20 nM | IC50 [2]: 7000 nM

COc1cc(Nc2ncc(-c3ccccc3NC(C)=O)o2)ccc1-c1cnco1
IC50 [1]: 30 nM | IC50 [2]: 1000 nM

CNC(=O)c1ccccc1-c1cnc(Nc2ccc(-c3cnco3)c(OC)c2)o1
IC50 [1]: 104 nM | IC50 [2]: 8000 nM

COc1cc(Nc2ncc(-c3ccccc3C)o2)ccc1-c1cnco1
IC50 [1]: 25 nM | IC50 [2]: > 10000 nM

COc1cc(Nc2ncc(-c3ccccc3C(=O)N(C)C)o2)ccc1-c1cnco1
IC50 [1]: 141 nM | IC50 [2]: 9000 nM

COc1cc(Nc2ncc(-c3ccccc3N(C)C(C)=O)o2)ccc1-c1cnco1
IC50 [1]: 18 nM | IC50 [2]: 730 nM

COc1cc(Nc2ncc(-c3ccccc3N(C)C(=O)CCN3CCOCC3)o2)ccc1-c1cnco1
IC50 [1]: 13 nM | IC50 [2]: 680 nM

COc1ccc(-c2cnc(Nc3ccc(-c4cnco4)c(OC)c3)o2)cc1
IC50 [1]: 115 nM | IC50 [2]: 9000 nM

COc1c(C)c2c(c(O)c1C/C=C(\C)CCC(=O)O)C(=O)OC2 [MYCOPHENOLIC ACID]
IC50 [2]: 340 nM

COc1cc(Nc2ncc(-c3cccc(C)c3)o2)ccc1-c1cnco1
IC50 [1]: 70 nM | IC50 [2]: > 10000 nM

COc1cc(Nc2ncc(-c3ccccc3N(C)C(=O)CN(C)C)o2)ccc1-c1cnco1
IC50 [1]: 15 nM | IC50 [2]: 1000 nM

COc1cc(Nc2ncc(-c3ccccc3N(C)C(=O)CN3CCN(C)CC3)o2)ccc1-c1cnco1
IC50 [1]: 17 nM | IC50 [2]: 940 nM

CCc1nc(Nc2ccc(-c3cnco3)c(OC)c2)oc1-c1ccccc1
IC50 [1]: 86 nM | IC50 [2]: > 10000 nM

COc1cc(Nc2ncc(-c3ccccc3C(=O)O)o2)ccc1-c1cnco1
inhibition [11]: 11%

COc1cc(Nc2ncc(-c3ccccc3OC)o2)ccc1-c1cnco1
IC50 [1]: 23 nM | IC50 [2]: 7000 nM

CCOC(=O)c1ccccc1-c1cnc(Nc2ccc(-c3cnco3)c(OC)c2)o1
IC50 [1]: 127 nM | IC50 [2]: > 10000 nM

COc1cc(Nc2nc(C)c(-c3ccccc3)o2)ccc1-c1cnco1
IC50 [1]: 27 nM | IC50 [2]: 9000 nM

COc1cc(Nc2ncc(-c3ccccc3N(C)C(=O)Cn3cccn3)o2)ccc1-c1cnco1
IC50 [1]: 11 nM | IC50 [2]: 890 nM

COc1cc(Nc2ncc(-c3ccccc3N(C)C(=O)CNC(C)(C)C)o2)ccc1-c1cnco1
IC50 [1]: 20 nM | IC50 [2]: 700 nM

COc1cc(Nc2ncc(-c3ccc(C)cc3)o2)ccc1-c1cnco1
IC50 [1]: 85 nM | IC50 [2]: > 10000 nM

COc1cc(Nc2ncc(-c3ccccc3N(C)C(=O)Cn3cncn3)o2)ccc1-c1cnco1
IC50 [1]: 13 nM | IC50 [2]: 650 nM

COc1cc(NC(=O)Nc2cccc(CNC(=O)O[C@H]3CCOC3)c2)ccc1-c1cnco1 [MERIMEPODIB]
IC50 [1]: 10 nM | IC50 [2]: 430 nM

COc1cccc(-c2cnc(Nc3ccc(-c4cnco4)c(OC)c3)o2)c1
IC50 [1]: 97 nM | IC50 [2]: > 10000 nM
